Entries after “also recorded” stand apart in the source; their conditions may differ.
Test system: sperm–egg plasma membrane adhesion and fusion (zona-free eggs, acrosome-reacted sperm)
Test: In vitro sperm–egg adhesion and fusion assay with active site peptides
Assay type: cell-based, mouse
Details: peptide 500 μM, Fig. 2, FI and FR taken together
Procedure, shortened: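 Mice superovulated with 10 IU PMSG and 5 IU hCG 48 h apart. Metaphase II eggs collected ~12 h post-hCG, cumulus removed with hyaluronidase, zonae with chymotrypsin, then DAPI-preloaded. Peptide added 30 min before capacitated, acrosome-reacted sperm (2–4 × 10^4/ml final) and present throughout. Coincubated 30 min, 37 °C, 5% CO2, Whittingham's/3% BSA. Scored sperm bound/egg, FI and FR; 43–82 eggs per peptide.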

SVDECDLL [ADAM 5 peptide] was tested, and the “inhibition of sperm–egg binding and fusion (stated jointly)” value was “essentially no inhibition; also recorded: did not inhibit”.

From publication PMC2139869 (The Journal of Cell Biology, 1997)
